# Experimental data reported in ChEMBL document CHEMBL3822362, “Effects of N-Substitutions on the Tetrahydroquinoline (THQ) Core of Mixed-Efficacy μ-Opioid Receptor (MOR)/δ-Opioid Receptor (DOR) Ligands” (J Med Chem, 2016).
# The source made the active and inactive calls.
# Experiments:
# Mu-type opioid receptor [1] = target: T1, Mu-type opioid receptor (Rattus norvegicus, UniProt P33535); test: Agonist activity at rat MOR transfected in rat C6 cell membranes after 1 hr by [35S]GTPgammaS assay; format: functional
# T1 sequence (P33535 whole entry): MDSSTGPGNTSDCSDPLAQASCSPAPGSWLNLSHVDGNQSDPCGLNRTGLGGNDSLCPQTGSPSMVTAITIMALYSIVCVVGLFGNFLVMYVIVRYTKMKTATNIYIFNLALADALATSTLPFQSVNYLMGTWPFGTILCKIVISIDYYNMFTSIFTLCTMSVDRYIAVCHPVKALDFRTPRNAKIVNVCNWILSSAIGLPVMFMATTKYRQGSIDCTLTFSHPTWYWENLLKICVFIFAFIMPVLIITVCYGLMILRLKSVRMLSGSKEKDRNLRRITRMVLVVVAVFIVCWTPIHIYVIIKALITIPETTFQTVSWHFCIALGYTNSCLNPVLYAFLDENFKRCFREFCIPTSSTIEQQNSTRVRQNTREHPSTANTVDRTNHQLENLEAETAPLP
# Outline: (§1)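 Membranes (10–20 μg protein) from cells grown to confluence in DMEM/10% FBS, incubated 1 h at 25 °C in 50 mM Tris-HCl, 100 mM NaCl, 5 mM MgCl2, pH 7.4 with 0.1 nM [35S]GTPγS, 30 μM GDP and varying peptidomimetic concentrations. Filtered on GF/C, counted by scintillation. % stimulation relative to 10 μM DAMGO (MOR), DPDPE (DOR) or U69,593 (KOR).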
# [2] = target: T2, Kappa-type opioid receptor (Homo sapiens, UniProt P41145); test: Displacement of [3H]diprenorphine from human KOR expressed in CHO cell membranes after 1 hr by liquid scintillation counting
# T2 sequence (P41145 whole entry): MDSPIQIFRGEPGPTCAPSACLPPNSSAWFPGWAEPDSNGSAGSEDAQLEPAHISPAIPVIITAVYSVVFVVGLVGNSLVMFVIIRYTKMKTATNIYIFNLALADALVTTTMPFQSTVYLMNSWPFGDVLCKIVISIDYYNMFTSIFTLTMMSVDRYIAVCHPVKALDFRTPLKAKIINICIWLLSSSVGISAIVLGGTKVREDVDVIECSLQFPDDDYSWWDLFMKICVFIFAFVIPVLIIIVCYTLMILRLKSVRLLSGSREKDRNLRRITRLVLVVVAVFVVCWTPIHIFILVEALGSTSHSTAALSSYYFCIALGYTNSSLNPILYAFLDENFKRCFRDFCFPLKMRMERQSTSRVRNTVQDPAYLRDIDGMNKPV
# Outline: (§2)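 Membranes (20 μg protein/tube) in 50 mM Tris-HCl pH 7.4 with 0.2 nM [3H]diprenorphine and varying peptidomimetic concentrations, 1 h at room temperature to equilibrium. GF/C filtration, five buffer washes, scintillation counting. Nonspecific binding with 10 μM naloxone.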
# [3] = target: T2, Kappa-type opioid receptor; test: Agonist activity at human KOR expressed in CHO cell membranes after 1 hr by [35S]GTPgammaS assay; format: functional; outline: as §1
# [4] = target: T3, Delta-type opioid receptor (Rattus norvegicus, UniProt P33533); test: Displacement of [3H]diprenorphine from rat DOR transfected in rat C6 cell membranes after 1 hr by liquid scintillation counting; outline: as §2
# T3 sequence (P33533 whole entry): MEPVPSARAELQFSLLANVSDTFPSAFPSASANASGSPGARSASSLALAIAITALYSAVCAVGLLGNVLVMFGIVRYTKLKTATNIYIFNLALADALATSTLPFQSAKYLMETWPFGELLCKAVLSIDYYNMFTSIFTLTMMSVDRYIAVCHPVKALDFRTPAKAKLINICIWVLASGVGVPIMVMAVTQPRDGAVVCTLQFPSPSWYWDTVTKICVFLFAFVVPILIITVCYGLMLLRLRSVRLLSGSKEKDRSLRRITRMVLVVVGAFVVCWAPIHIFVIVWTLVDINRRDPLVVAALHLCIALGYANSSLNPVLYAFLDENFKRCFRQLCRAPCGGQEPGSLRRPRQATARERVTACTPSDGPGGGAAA
# [5] = target: T2, Kappa-type opioid receptor; test: Agonist activity at human KOR expressed in CHO cell membranes at 10 uM after 1 hr by [35S]GTPgammaS assay relative to U69,593; format: functional; outline: as §1
# [6] = target: T3, Delta-type opioid receptor; test: Agonist activity at rat DOR transfected in rat C6 cell membranes after 1 hr by [35S]GTPgammaS assay; format: functional; outline: as §1
# [7] = target: Delta-type opioid receptor (Rattus norvegicus) (UniProt P33533); test: Agonist activity at rat DOR transfected in rat C6 cell membranes at 10 uM after 1 hr by [35S]GTPgammaS assay relative to DPDPE; format: functional; outline: as §1
# Sequence of Delta-type opioid receptor (Rattus norvegicus) (P33533 whole entry): as above
# [8] = target: Mu-type opioid receptor (Rattus norvegicus) (UniProt P33535); test: Agonist activity at rat MOR transfected in rat C6 cell membranes at 10 uM after 1 hr by [35S]GTPgammaS assay relative to DAMGO; format: functional; outline: as §1
# Sequence of Mu-type opioid receptor (Rattus norvegicus) (P33535 whole entry): as the sequence (P33535 whole entry) above
# Mu-type opioid receptor [9] = target: T1, Mu-type opioid receptor; test: Displacement of [3H]diprenorphine from rat MOR transfected in rat C6 cell membranes after 1 hr by liquid scintillation counting; outline: as §2
# Mus musculus [10] = test: Antinociceptive activity in C57BL/6 mouse assessed as increase in latency time to tail flick at 1 to 10 mg/kg, ip measured at 30 min interval by warm water tail withdrawal assay; format: functional, organism-based
# Outline: (§3)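 Adult male C57BL/6 mice, 20–30 g, 8–16 weeks. Saline ip, baseline read 30 min later. Then three increasing ip doses every 30 min, in water or 1:1:8 ethanol:Alkumuls:water, giving cumulative 1, 3.2 and 10 mg/kg. Tail tip (2–3 cm) put in 50 °C water 30 min after each injection; latency to withdraw or flick read, 20 s cutoff; n = 3.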
# Mus musculus [11] = test: Antinociceptive activity in C57BL/6 mouse assessed as latency time to tail flick at 10 mg/kg, ip measured at 30 min interval by warm water tail withdrawal assay; format: functional; outline: as §3
# Mus musculus [12] = test: Antinociceptive activity in C57BL/6 mouse assessed as time duration of action at 10 mg/kg, ip by warm water tail withdrawal assay; format: functional
# Outline: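 Male C57BL/6 mice given a single 10 mg/kg ip dose. Tail-withdrawal latency in 50 °C water (2–3 cm tail tip, 20 s cutoff) read at varying times after dosing to follow duration of antinociception; n = 3.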
# Mus musculus [13] = test: Antinociceptive activity in C57BL/6 mouse assessed as increase in latency time to tail flick at 1 to 3.2 mg/kg, ip measured at 30 min interval by warm water tail withdrawal assay; format: functional, organism-based; outline: as §3
SMILES,EC50 (Mu-type opioid receptor [1]),Ki [2],EC50 ([3]; read-out: EC50),Ki [4],Emax [5],EC50 ([6]; read-out: EC50),Emax [7],Emax [8],Ki (Mu-type opioid receptor [9]),Activity (Mus musculus [10]),Time (Mus musculus [11]),Time (Mus musculus [12]),EC50 ([3]; cho),EC50 ([6]; c6),Activity (Mus musculus [13])
CCC(=O)N1CC[C@@H](NC(=O)[C@@H](N)Cc2c(C)cc(O)cc2C)c2cc(Cc3ccccc3)ccc21,3.9 nM,40 nM,880 nM,1.1 nM,32%,32 nM,58%,96%,0.12 nM,,,,,,
COCC(=O)N1CC[C@@H](NC(=O)[C@@H](N)Cc2c(C)cc(O)cc2C)c2cc(Cc3ccccc3)ccc21,3 nM,34 nM,> 1700 nM,2.1 nM,38%,67 nM,47%,91%,0.15 nM,inactive,,,,,
COC(=O)N1CC[C@@H](NC(=O)[C@@H](N)Cc2c(C)cc(O)cc2C)c2cc(Cc3ccccc3)ccc21,0.78 nM,29 nM,250 nM,0.51 nM,28%,14 nM,40%,95%,0.19 nM,,20 s,1 h,,,
COC(=O)N1CC[C@@H](NC(=O)[C@@H](N)Cc2c(C)cc(O)cc2C)c2cc(Cc3ccc4ccccc4c3)ccc21,0.39 nM,190 nM,,1 nM,,,,110%,0.32 nM,inactive,,,Not Active,Not Active,
CCCC(=O)N1CC[C@@H](NC(=O)[C@@H](N)Cc2c(C)cc(O)cc2C)c2cc(Cc3ccccc3)ccc21,3.5 nM,50 nM,> 1200 nM,1 nM,22%,8.1 nM,44%,53%,0.1 nM,,,,,,
Cc1cc(O)cc(C)c1C[C@H](N)C(=O)N[C@@H]1CCN(CC(N)=O)c2ccc(Cc3ccccc3)cc21,1.5 nM,4.3 nM,380 nM,2 nM,49%,270 nM,34%,99%,0.23 nM,inactive,,,,,
Cc1cc(O)cc(C)c1C[C@H](N)C(=O)N[C@@H]1CCN(C(=O)c2ccccc2)c2ccc(Cc3ccccc3)cc21,2.6 nM,39 nM,430 nM,0.24 nM,16%,,,74%,0.08 nM,inactive,,,,Not Active,
Cc1cc(O)cc(C)c1C[C@H](N)C(=O)N[C@@H]1CCN(C(=O)C2CCC2)c2ccc(Cc3ccccc3)cc21,2.1 nM,56 nM,,0.15 nM,inactive,5.1 nM,58%,94%,0.23 nM,inactive,,,Not Active,,
Cc1cc(O)cc(C)c1C[C@H](N)C(=O)N[C@@H]1CCN(C(=O)C(C)C)c2ccc(Cc3ccccc3)cc21,9.6 nM,76 nM,> 1300 nM,0.53 nM,41%,25 nM,52%,95%,0.38 nM,inactive,,,,,
CCC(=O)N1CC[C@@H](NC(=O)[C@@H](N)Cc2c(C)cc(O)cc2C)c2cc(Cc3ccc4ccccc4c3)ccc21,13 nM,58 nM,> 1400 nM,0.21 nM,15%,,,75%,0.28 nM,inactive,,,,Not Active,
CCCC(=O)N1CC[C@@H](NC(=O)[C@@H](N)Cc2c(C)cc(O)cc2C)c2cc(Cc3ccc4ccccc4c3)ccc21,0.9 nM,64 nM,,0.8 nM,inactive,,inactive,92%,0.14 nM,inactive,,,Not Active,Not Active,
Cc1cc(O)cc(C)c1C[C@H](N)C(=O)N[C@@H]1CCN(C(=O)C2CC2)c2ccc(Cc3ccccc3)cc21,1.8 nM,25 nM,1000 nM,0.35 nM,32%,10 nM,69%,88%,0.1 nM,,11 s,,,,
CC(=O)N1CC[C@@H](NC(=O)[C@@H](N)Cc2c(C)cc(O)cc2C)c2cc(Cc3ccccc3)ccc21,,,,,,,,,,inactive,,,,,
Cc1cc(O)cc(C)c1C[C@H](N)C(=O)N[C@@H]1CCNc2ccc(Cc3ccccc3)cc21,,,,,,,,,,,,1 h,,,inactive
Cc1cc(O)cc(C)c1C[C@H](N)C(=O)N[C@@H]1CCN(CC(=O)O)c2ccc(Cc3ccccc3)cc21,78 nM,280 nM,,67 nM,inactive,,inactive,87%,4.4 nM,,,,Not Active,Not Active,
CCOC(=O)CN1CC[C@@H](NC(=O)[C@@H](N)Cc2c(C)cc(O)cc2C)c2cc(Cc3ccccc3)ccc21,5.1 nM,15 nM,> 1300 nM,0.58 nM,24%,15 nM,34%,79%,0.37 nM,,,,,,
